Published values collected from several papers.
Lines come from different studies, so protocols differ.
Target: Serine/threonine-protein kinase PLK2 (PLK2, Homo sapiens, UniProt Q9NYY3)

SMILES	read-out	action	technique	concentration	endpoint	value
CC(C)(C)c1cc(C=C(C#N)C#N)cc(Br)c1O	enzyme activity	inhibitor		0.5 µM	remaining activity	92.6%
Cn1cc(-c2cc(F)cc(N3CCn4c(cc5c4CCCC5)C3=O)c2CO)cc(Nc2ccc(N3CCN(C4COC4)CC3)cn2)c1=O	enzyme activity	inhibitor		0.1 µM	inhibition	18%
O=c1[nH]c2ccccc2n1C1CCN(Cc2ccc(-c3[nH]c4cc5ncnc5cc4nc3-c3ccccc3)cc2)CC1	cell-free assay			0.5 µM	remaining signal	95.5%
Cc1nn(C)cc1-c1nc2c(N3CCN(Cc4ccc(Cl)cc4)CC3)c(Cl)cnc2[nH]1	binding		competition with immobilised ligand	1 µM	remaining binding	93%
N#CC1(c2ccccn2)CCN(Cc2cc(C(=O)O)c(=O)n3ccccc23)CC1	cell-free assay		competition with immobilised ligand	1 µM	remaining binding	80%
Nc1ncc(-c2nc(N3CCOCC3)nc(N3CCOCC3)n2)c(C(F)F)n1	binding		competition with immobilised ligand	10 µM	remaining binding	73%
COc1ncccc1-c1cnn2ccc(N3CCN(C(=O)OC(C)C)CC3)nc12	binding		competition with immobilised ligand	1 µM	remaining binding	96%
Cn1cc(-c2cccc(N3CCc4c(sc5c4CC(C)(C)C5)C3=O)c2CO)cc(Nc2ccncn2)c1=O	enzyme activity	inhibitor		1 µM	inhibition	21%
Cn1cncc1[C@@](O)(COc1ccc(C#N)cc1-c1ccc(OC(F)(F)F)cc1)c1ccc(C#N)cc1	cell-free assay		competition with immobilised ligand	1 µM	remaining binding	86%
